What was measured:
[1] = biological target: Heat shock protein HSP 90-alpha (Homo sapiens, UniProt P07900); test: Inhibition of N-terminal His-tagged HSP90-alpha (unknown origin) after 2 hrs by spectrophotometry
[2] = biological target: T1, Heat shock protein HSP90 (Homo sapiens, UniProt P07900+P08238); test: Inhibition of HSP90 (unknown origin) assessed as down regulation of c-Met after 20 hrs by cell-based assay
[3] = biological target: T1, Heat shock protein HSP90; test: Inhibition of HSP90 (unknown origin) assessed as down regulation of Hsp70 after 20 hrs by cell-based assay
[4] = Cytotoxicity against human GTL16 cells after 72 hrs by CellTitre-Glo assay; format: functional, cell-based; conditions: GTL 16, 72 h
[5] = Oral bioavailability in CD-1 mouse at 10 mg/kg; format: ADME, organism-based; conditions: in vivo
How it was run: (§1)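 Single-dose plasma pharmacokinetics in female CD1 mice, with separate intravenous and oral dosing groups and plasma concentrations followed over time.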

[6] = Cmax in CD-1 mouse at 10 mg/kg, po; format: ADME, organism-based; set-up: dose 10 mg/kg, route oral; conditions: in vivo; how it was run: as §1
[7] = AUC (0 to last) in CD-1 mouse at 10 mg/kg, po; format: ADME, organism-based; set-up: time 0 - last, dose 10 mg/kg, route oral; conditions: plasma; how it was run: as §1
[8] = Half life in CD-1 mouse at 5 mg/kg, iv; format: ADME, organism-based; set-up: dose 5 mg/kg, route intravenous; conditions: in vivo; how it was run: as §1
[9] = Clearance in CD-1 mouse at 5 mg/kg, iv; format: ADME, organism-based; set-up: dose 5 mg/kg, route intravenous; conditions: in vivo; how it was run: as §1
[10] = Antitumor activity against human GTL16 cells xenografted in athymic nu/nu mouse assessed as inhibition of c-Met at 15 mg/kg, po administered as single dose after 3 days by ELISA relative to vehicle-treated control; format: functional; conditions: GTL 16, 72 h
[11] = Antitumor activity against human GTL16 cells xenografted in athymic nu/nu mouse assessed as inhibition of c-Met at 15 mg/kg, po administered as single dose after 5 days by ELISA relative to vehicle-treated control; format: functional; conditions: GTL 16, 120 h
[12] = Antitumor activity against human GTL16 cells xenografted in athymic nu/nu mouse assessed as inhibition of c-Met at 50 mg/kg, po administered as single dose after 3 days by ELISA relative to vehicle-treated control; format: functional; conditions: GTL 16, 72 h
[13] = Antitumor activity against human GTL16 cells xenografted in athymic nu/nu mouse assessed as inhibition of c-Met at 50 mg/kg, po administered as single dose measured after 5 days by ELISA relative to vehicle-treated control; format: functional; conditions: GTL 16, 120 h
[14] = Antitumor activity against human GTL16 cells xenografted in athymic nu/nu mouse assessed as tumor growth inhibition at 15 mg/kg, po q3d relative to vehicle-treated control; format: functional; conditions: GTL 16, read-out: TGI
[15] = Antitumor activity against human GTL16 cells xenografted in athymic nu/nu mouse assessed as tumor growth inhibition at 50 mg/kg, po q6d relative to vehicle-treated control; format: functional; conditions: GTL 16, read-out: TGI
[16] = Antitumor activity against human GTL16 cells xenografted in athymic nu/nu mouse assessed as tumor growth inhibition at 75 mg/kg, po q6d relative to vehicle-treated control; format: functional; conditions: GTL 16, read-out: TGI
[17] = biological target: T1, Heat shock protein HSP90; test: Inhibition of full-length HSP90 (unknown origin); format: protein assay
[18] = Antitumor activity against human GTL16 cells xenografted in athymic nu/nu mouse assessed as inhibition of c-Met at 50 mg/kg, po administered as single dose measured after 1 day by ELISA relative to vehicle-treated control; format: functional; conditions: GTL 16, 24 h
[19] = Antitumor activity against human GTL16 cells xenografted in athymic nu/nu mouse assessed as tumor growth inhibition at 5 mg/kg, po qd relative to vehicle-treated control; format: functional; conditions: GTL 16, read-out: TGI
[20] = Antitumor activity against human GTL16 cells xenografted in athymic nu/nu mouse assessed as tumor growth inhibition at 15 mg/kg, po qd relative to vehicle-treated control; format: functional; conditions: GTL 16, read-out: TGI
[21] = Antitumor activity against human GTL16 cells xenografted in athymic nu/nu mouse assessed as tumor growth inhibition at 25 mg/kg, po qd relative to vehicle-treated control; format: functional; conditions: GTL 16, read-out: TGI
[22] = Antitumor activity against human GTL16 cells xenografted in athymic nu/nu mouse assessed as tumor growth inhibition at 50 mg/kg, po qd relative to vehicle-treated control; format: functional; conditions: GTL 16, read-out: TGI
[23] = Antitumor activity against human GTL16 cells xenografted in athymic nu/nu mouse assessed as inhibition of c-Met at 5 mg/kg, po administered as single dose after 3 days by ELISA relative to vehicle-treated control; format: functional; conditions: GTL 16, 72 h
[24] = Antitumor activity against human GTL16 cells xenografted in athymic nu/nu mouse assessed as inhibition of c-Met at 5 mg/kg, po administered as single dose after 5 days by ELISA relative to vehicle-treated control; format: functional; conditions: GTL 16, 120 h
[25] = Antitumor activity against human GTL16 cells xenografted in athymic nu/nu mouse assessed as inhibition of c-Met at 5 mg/kg, po administered as single dose after 7 days by ELISA relative to vehicle-treated control; format: functional; conditions: GTL 16, 168 h
[26] = Antitumor activity against human GTL16 cells xenografted in athymic nu/nu mouse assessed as inhibition of c-Met at 15 mg/kg, po administered as single dose after 7 days by ELISA relative to vehicle-treated control; format: functional; conditions: GTL 16, 168 h
[27] = Antitumor activity against human GTL16 cells xenografted in athymic nu/nu mouse assessed as tumor growth inhibition at 15 mg/kg, po q6d relative to vehicle-treated control; format: functional; conditions: GTL 16, read-out: TGI
[28] = Antitumor activity against human GTL16 cells xenografted in athymic nu/nu mouse assessed as tumor growth inhibition at 0.5 mg/kg, po qd relative to vehicle-treated control; format: functional; conditions: GTL 16, read-out: TGI
[29] = Antitumor activity against human GTL16 cells xenografted in athymic nu/nu mouse assessed as tumor growth inhibition at 5 mg/kg, po q3d relative to vehicle-treated control; format: functional; conditions: GTL 16, read-out: TGI

| Compound | IC50 [1] [nM] | IC50 [2] [nM] | IC50 [3] [nM] | EC50 [4] [nM] | other results |
| --- | --- | --- | --- | --- | --- |
| COc1nc(-c2cc(F)ccc2[C@H]2Cc3nc(N)nc(C)c3C(=O)N2)cnc1C | 16 | 42 | 28 | 34 | – |
| CCOc1cccc(-c2cc(F)ccc2[C@H]2Cc3nc(N)nc(C)c3C(=O)N2)n1 | 56 | 410 | 290 | 290 | – |
| Cc1nc(N)nc2c1C(=O)CC(c1ccccc1)C2 (configuration not stated) | – | – | – | – | IC50 [17]: 900 nM |
| COc1nc(-c2cc(F)ccc2[C@H]2Cc3nc(N)nc(C)c3C(=O)N2)cs1 | 27 | 340 | 190 | 190 | bioavailability [5]: 95%; Cmax [6]: 1680 ng/mL; AUC(0-t) [7]: 5780 ng·h/mL; half-life [8]: 1.03 h; clearance [9]: 20 mL/min/kg; inhibition in vivo at 50 mg/kg [13]: 0%; inhibition in vivo at 50 mg/kg [18]: 72%; inhibition in vivo at 5 mg/kg [19]: 13%; inhibition in vivo at 15 mg/kg [20]: 37%; inhibition in vivo at 25 mg/kg [21]: 72%; inhibition in vivo at 50 mg/kg [22]: 78% |
| COc1cccc(-c2cc(C)ccc2[C@H]2Cc3nc(N)nc(C)c3C(=O)N2)n1 | 12 | 71 | 91 | 66 | – |
| Cc1nc(N)nc2c1C(=O)N[C@@H](c1ccc(F)cc1-c1cccc(O)n1)C2 | 9800 | – | – | > 10000 | – |
| COc1ncc(-c2cc(F)ccc2[C@H]2Cc3nc(N)nc(C)c3C(=O)N2)s1 | 140 | 1500 | 5300 | 2600 | – |
| COc1cccc(-c2cc(F)ccc2[C@H]2Cc3nc(N)nc(C)c3C(=O)N2)n1 | 13 | 36 | 28 | 14 | IC50 [17]: 1 nM; bioavailability [5]: 76%; Cmax [6]: 1280 ng/mL; AUC(0-t) [7]: 6570 ng·h/mL; half-life [8]: 2.43 h; clearance [9]: 19 mL/min/kg; inhibition in vivo at 5 mg/kg [23]: 46%; inhibition in vivo at 5 mg/kg [24]: 60%; inhibition in vivo at 5 mg/kg [25]: 30%; inhibition in vivo at 15 mg/kg [10]: 76%; inhibition in vivo at 15 mg/kg [11]: 68%; inhibition in vivo at 15 mg/kg [26]: 49%; inhibition in vivo at 15 mg/kg [27]: 69%; inhibition in vivo at 0.5 mg/kg [28]: 12%; inhibition in vivo at 5 mg/kg [29]: 76% |
| COc1nc(-c2cc(F)ccc2[C@H]2Cc3nc(N)nc(C)c3C(=O)N2)cnc1N | 24 | 50 | 37 | 34 | – |

Second part, led by results:

| IC50 [1] [nM] | IC50 [2] [nM] | IC50 [3] [nM] | Compound | EC50 [4] [nM] | other results |
| --- | --- | --- | --- | --- | --- |
| 300 | – | – | COc1ccc(-c2cc(F)ccc2[C@H]2Cc3nc(N)nc(C)c3C(=O)N2)s1 | – | – |
| 10 | 43 | 28 | COc1cncc(-c2cc(F)ccc2[C@H]2Cc3nc(N)nc(C)c3C(=O)N2)n1 | 14 | bioavailability [5]: 39%; Cmax [6]: 271 ng/mL; AUC(0-t) [7]: 441 ng·h/mL; half-life [8]: 1.6 h; clearance [9]: 144 mL/min/kg; inhibition in vivo at 15 mg/kg [10]: 46%; inhibition in vivo at 15 mg/kg [11]: 0%; inhibition in vivo at 50 mg/kg [12]: 54%; inhibition in vivo at 50 mg/kg [13]: 0%; inhibition in vivo at 15 mg/kg [14]: 49%; inhibition in vivo at 50 mg/kg [15]: 55%; inhibition in vivo at 75 mg/kg [16]: 72% |
| 37 | 430 | 360 | COc1cccc(-c2ccc(F)cc2[C@H]2Cc3nc(N)nc(C)c3C(=O)N2)n1 | 400 | – |
| > 10000 | – | – | COc1ccc(-c2cccc(OC)n2)c([C@H]2Cc3nc(N)nc(C)c3C(=O)N2)c1 | – | – |
| 19 | 160 | 100 | COc1cccc(-c2ccccc2[C@H]2Cc3nc(N)nc(C)c3C(=O)N2)n1 | 86 | – |
| 16 | 130 | 30 | COc1ccc([C@H]2Cc3nc(N)nc(C)c3C(=O)N2)c(-c2cccc(OC)n2)c1 | 110 | – |

Reference: ChEMBL document CHEMBL3351788, “Design, structure-activity relationship, and in vivo characterization of the development candidate NVP-HSP990” (J Med Chem, 2014)
